# According to ChEMBL document CHEMBL1125331, “6-Hydroxy-3-n-propyl-2,3,4,5-tetrahydro-1H-3-benzazepine and analogs: new centrally acting 5-HT1A receptor agonists” (J Med Chem, 1992):
# Several values for one entry are separate records, joined by “and”; a condition that tells them apart may be missing. Equal entries are not always repeated.
# Legend:
# Rattus norvegicus [1] = assay: Effect evaluated in vivo on 5-HTP accumulation in corpus striatum at ED50 umol/kg after subcutaneous administration; format: functional; details: sc
# How it was run: (§1)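 Male Sprague-Dawley rats (200–300 g) were pretreated with reserpine 5 mg/kg sc 18 h beforehand. Test drug was given at neutral pH, 5 mL/kg. Aromatic amino acid decarboxylase was blocked with NSD 1015. 5-HTP in the dissected brain region was assayed by HPLC with electrochemical detection.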
# Rattus norvegicus [2] = assay: Effect evaluated in vivo on 5-HTP accumulation in corpus striatum after subcutaneous administration; format: functional; how it was run: as §1
# Rattus norvegicus [3] = assay: Effect evaluated in vivo on 5-HTP accumulation in NE-rich hemispheres at ED50 umol/kg after subcutaneous administration; format: functional; details: sc; how it was run: as §1
# Rattus norvegicus [4] = assay: Effect evaluated in vivo on 5-HTP accumulation in limbic system at a dose 3.1 umol/kg (s.c.); format: functional
# How it was run: (§2)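 Male Sprague-Dawley rats (200–300 g) were pretreated with reserpine 5 mg/kg sc 18 h before. Test compound was given sc at 5 mL/kg in neutral solution. 5-HT synthesis rate was indexed by […] 5-HTP accumulation after decarboxylase inhibition with NSD 1015, measured by HPLC-electrochemical detection. Dose-response used 4–6 dose levels, n = 4.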
# Rattus norvegicus [5] = assay: Effect evaluated in vivo on 5-HTP accumulation in corpus striatum at a dose 3.1 umol/kg (s.c.); format: functional; how it was run: as §1
# Rattus norvegicus [6] = assay: Effect evaluated in vivo on 5-HTP accumulation in limbic system at a dose 12.5 umol/kg (s.c.); format: functional; how it was run: as §2
# Rattus norvegicus [7] = assay: Effect evaluated in vivo on 5-HTP accumulation in NE-rich hemispheres at a 3.1 dose uM/kg(sc); format: functional; how it was run: as §1
# Rattus norvegicus [8] = assay: Effect evaluated in vivo on 5-HTP accumulation in NE-rich hemispheres at a 12.5 dose uM/kg(sc); format: functional; how it was run: as §1
# Rattus norvegicus [9] = assay: Effect evaluated in vivo on 5-HTP accumulation in NE-rich hemispheres at a 50 dose uM/kg(sc); format: functional; how it was run: as §1
# Rattus norvegicus [10] = assay: Effect evaluated in vivo on 5-HTP accumulation in limbic system at a dose 50 umol/kg (s.c.); format: functional; how it was run: as §2
# Rattus norvegicus [11] = assay: Effect evaluated in vivo on 5-HTP accumulation in corpus striatum at a dose 50 umol/kg (s.c.); format: functional; how it was run: as §1
# Rattus norvegicus [12] = assay: The compound was tested in vivo for locomotor activity in rats at 0.2 umol/kg after subcutaneous administration
# Rattus norvegicus [13] = assay: Effect evaluated in vivo on 5-HTP accumulation in limbic system after subcutaneous administration; format: functional; details: sc; how it was run: as §1
# Rattus norvegicus [14] = assay: Effect evaluated in vivo on 5-HTP accumulation in limbic system at a dose 1.56 umol/kg (s.c.); format: functional; how it was run: as §2
# Rattus norvegicus [15] = assay: Effect evaluated in vivo on 5-HTP accumulation in limbic system at a dose 25 umol/kg (s.c.); format: functional; how it was run: as §2
# Rattus norvegicus [16] = assay: Effect evaluated in vivo on 5-HTP accumulation in limbic system at a dose 0.20 umol/kg (s.c.); format: functional; how it was run: as §1
# Rattus norvegicus [17] = assay: Effect evaluated in vivo on 5-HTP accumulation in NE-rich hemispheres at a 25 dose uM/kg(sc); format: functional; how it was run: as §1
# Rattus norvegicus [18] = assay: Effect evaluated in vivo on 5-HTP accumulation in NE-rich hemispheres at a 1.56 dose uM/kg(sc); format: functional; how it was run: as §1
# Rattus norvegicus [19] = assay: Effect evaluated in vivo on 5-HTP accumulation in corpus striatum at a dose 25 umol/kg (s.c.); format: functional; how it was run: as §1
# Rattus norvegicus [20] = assay: Effect evaluated in vivo on 5-HTP accumulation in NE-rich hemispheres at a 0.20 dose uM/kg(sc); format: functional; how it was run: as §1
# Rattus norvegicus [21] = assay: Effect evaluated in vivo on 5-HTP accumulation in corpus striatum at a dose 0.20 umol/kg (s.c.); format: functional; how it was run: as §1
# Rattus norvegicus [22] = assay: Effect evaluated in vivo on 5-HTP accumulation in limbic system at a dose 0.39 umol/kg (s.c.); format: functional; how it was run: as §1
# Rattus norvegicus [23] = assay: Effect evaluated in vivo on 5-HTP accumulation in NE-rich hemispheres at a 100 dose uM/kg(sc); format: functional; how it was run: as §1
# D(2) dopamine receptor = D(2) dopamine receptor (Rattus norvegicus, UniProt P61169); assay: Inhibitory activity against Dopamine receptor D2 in rats using [3H]spiperone as radioligand
# D(2) dopamine receptor, sequence (P61169 whole entry): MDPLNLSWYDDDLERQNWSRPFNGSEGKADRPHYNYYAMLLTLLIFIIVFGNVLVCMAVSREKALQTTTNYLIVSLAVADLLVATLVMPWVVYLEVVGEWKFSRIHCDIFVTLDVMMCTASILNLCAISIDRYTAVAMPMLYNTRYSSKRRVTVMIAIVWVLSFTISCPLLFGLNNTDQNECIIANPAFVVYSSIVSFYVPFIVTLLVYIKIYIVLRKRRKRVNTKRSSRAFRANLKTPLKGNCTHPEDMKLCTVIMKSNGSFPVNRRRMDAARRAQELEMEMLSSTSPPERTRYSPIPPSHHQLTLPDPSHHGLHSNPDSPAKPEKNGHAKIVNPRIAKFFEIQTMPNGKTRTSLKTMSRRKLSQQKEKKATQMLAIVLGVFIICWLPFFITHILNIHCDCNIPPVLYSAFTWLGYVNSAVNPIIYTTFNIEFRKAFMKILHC
# How it was run: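 Rat striatal membranes in 50 mM potassium phosphate buffer pH 7.4 were incubated with 0.5 nM [3H]spiperone for 10 min at 37 °C. Specific binding was defined with 10 μM 6,7-ADTN.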
# Rattus norvegicus [24] = assay: Effect evaluated in vivo on 5-HTP accumulation in corpus striatum at a dose 100 umol/kg (s.c.); format: functional; how it was run: as §1
# Rattus norvegicus [25] = assay: Effect evaluated in vivo on 5-HTP accumulation in corpus striatum at a dose 1.56 umol/kg (s.c.); format: functional; how it was run: as §1
# Rattus norvegicus [26] = assay: Effect evaluated in vivo on 5-HTP accumulation in limbic system at a dose 100 umol/kg (s.c.); format: functional; how it was run: as §2
# Rattus norvegicus [27] = assay: Effect evaluated in vivo on 5-HTP accumulation in NE-rich hemispheres at a 0.39 dose uM/kg(sc); format: functional; how it was run: as §1
# Rattus norvegicus [28] = assay: Effect evaluated in vivo on 5-HTP accumulation in corpus striatum at a dose 0.39 umol/kg (s.c.); format: functional; how it was run: as §1
# Rattus norvegicus [29] = assay: The compound was tested in vivo for locomotor activity in rats at 50 umol/kg after subcutaneous administration; format: functional
# How it was run: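 Male Sprague-Dawley rats received reserpine 5 mg/kg sc in the neck 18 h before testing. Test compound was given sc in the neck (n = 4). Rats were placed singly in photocell motility meters immediately after dosing, and counts were accumulated over 30 min (tests 9 a.m.–1 p.m.). Gross behaviour, including 5-HT syndrome, was observed throughout.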
# [30] = target: T1, 5-hydroxytryptamine receptor 1A (Rattus norvegicus, UniProt P19327); assay: Inhibitory activity against 5-hydroxytryptamine 1A receptor in rats, using [3H]8-OH-DPAT as radioligand
# T1 sequence (P19327 whole entry): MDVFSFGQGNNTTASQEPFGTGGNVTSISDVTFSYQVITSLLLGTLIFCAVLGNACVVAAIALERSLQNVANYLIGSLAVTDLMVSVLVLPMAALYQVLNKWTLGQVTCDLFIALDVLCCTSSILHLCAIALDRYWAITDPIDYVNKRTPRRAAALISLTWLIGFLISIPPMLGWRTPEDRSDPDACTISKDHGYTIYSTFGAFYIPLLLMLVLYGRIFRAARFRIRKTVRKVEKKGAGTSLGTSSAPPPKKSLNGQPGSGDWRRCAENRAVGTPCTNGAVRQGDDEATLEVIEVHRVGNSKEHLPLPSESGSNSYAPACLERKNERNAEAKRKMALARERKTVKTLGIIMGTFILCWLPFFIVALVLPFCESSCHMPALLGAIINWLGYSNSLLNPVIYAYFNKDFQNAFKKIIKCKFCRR
# How it was run: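 Rat whole-brain membranes (minus brainstem and cerebellum) in 50 mM Tris pH 8.0 with 120 mM NaCl, 4 mM CaCl2, 4 mM MgCl2 and 10 μM pargyline. Rapid filtration, then scintillation counting. Nonspecific binding defined with 10 μM 5-HT. IC50 by semi-log plot and linear regression.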
# Rattus norvegicus [31] = assay: Effect evaluated in vivo on 5-HTP accumulation in NE-rich hemispheres at a dose uM/kg(sc); format: functional; how it was run: as §1
# Rattus norvegicus [32] = assay: Effect evaluated in vivo on 5-HTP accumulation in limbic system at a dose uM/kg(sc); format: functional; how it was run: as §2
# Rattus norvegicus [33] = assay: Effect evaluated in vivo on 5-HTP accumulation in corpus striatum at a dose uM/kg(sc); format: functional; how it was run: as §1
# Rattus norvegicus [34] = assay: Effect evaluated in vivo on 5-HT synthesis in limbic system at ED50 umol/kg after subcutaneous administration; details: sc
# Rattus norvegicus [35] = assay: Effect evaluated in vivo on DA synthesis in limbic system at ED50 umol/kg after subcutaneous administration; format: functional
# How it was run: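 Male Sprague-Dawley rats (200–300 g) pretreated with reserpine (5 mg/kg sc, 18 h before), then given the test drug sc; neutral solutions at 5 mL/kg. Dopa accumulation after decarboxylase inhibition with NSD 1015 indexes DA synthesis rate in limbic tissue, assayed by HPLC with electrochemical detection.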
# Rattus norvegicus [36] = assay: Effect evaluated in vivo on DA synthesis in limbic system at ED50 umol/kg after peroral administration; format: functional
# How it was run: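 Oral dosing in male Sprague-Dawley rats (200–300 g) pretreated with reserpine 5 mg/kg sc 18 h before. After decarboxylase inhibition with NSD 1015, brain 5-HTP or dopa accumulation (HPLC-electrochemical detection) indexed 5-HT synthesis, DA synthesis (limbic) or NE synthesis (hemispheres, mainly cortex).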
structure (smiles),measurement,setting,value
CN1CCc2cccc(O)c2CC1,ED50,Rattus norvegicus [1],11 µmol/kg
same,Control,Rattus norvegicus [2],70%
same,ED50,Rattus norvegicus [3],12 µmol/kg
same,Control,Rattus norvegicus [4],106%
same,Control,Rattus norvegicus [5],104%
same,Control,Rattus norvegicus [6],72%
same,Control,Rattus norvegicus [7],96%
same,Control,Rattus norvegicus [8],73%
same,Control,Rattus norvegicus [9],58%
same,Control,Rattus norvegicus [10],57%
same,Control,Rattus norvegicus [11],54%
same,Locomotor activity,Rattus norvegicus [12],6
same,ED50,Rattus norvegicus [13],10 µmol/kg
CCCN1CCc2ccc(O)cc2CC1,Control,Rattus norvegicus [14],80%
same,Control,Rattus norvegicus [15],105%
same,Control,Rattus norvegicus [16],122%
same,Control,Rattus norvegicus [17],113%
same,Control,Rattus norvegicus [18],114%
same,Control,Rattus norvegicus [19],107%
same,Control,Rattus norvegicus [20],128%
same,Control,Rattus norvegicus [21],118%
same,Control,Rattus norvegicus [22],121%
same,Control,Rattus norvegicus [23],78%
same,IC50,D(2) dopamine receptor,10000 nM
same,Control,Rattus norvegicus [24],77%
same,Control,Rattus norvegicus [25],110%
same,Control,Rattus norvegicus [26],81%
same,Control,Rattus norvegicus [27],119%
same,Control,Rattus norvegicus [28],106%
CCCCN1CCc2cccc(O)c2CC1,Locomotor activity,Rattus norvegicus [29],19
same,IC50,[30],420 nM
same,Control,Rattus norvegicus [31],108%
same,Control,Rattus norvegicus [32],84%
same,IC50,D(2) dopamine receptor,12000 nM
same,Control,Rattus norvegicus [33],111%
CCN1CCc2cccc(OC)c2CC1,Locomotor activity,Rattus norvegicus [29],62
same,IC50,[30],210 nM
same,Control,Rattus norvegicus [9],64%
same,Control,Rattus norvegicus [10],66%
same,Control,Rattus norvegicus [11],66%
same,IC50,D(2) dopamine receptor,2200 nM
CCCN(CCC)C1CCc2cccc(O)c2C1 (stereo not given) [8-OH-DPAT],ED50,Rattus norvegicus [34],0.052 µmol/kg
same,Locomotor activity,Rattus norvegicus [12],66
same,ED50,Rattus norvegicus [35],0.052 µM/kg and 0.063 µM/kg
same,ED50,Rattus norvegicus [36],3 µM/kg and 7.9 µM/kg and 7.6 µM/kg
